Laboratory results taken from ChEMBL document CHEMBL3272325, “Structure-activity relationships of dimeric Catharanthus alkaloids. 1. Deacetylvinblastine amide (vindesine) sulfate” (J Med Chem, 1978).
The source made the active and inactive calls. No cut-off for these calls is given here.

How the values were obtained:
[1] = Antitumor activity against mouse Ridgeway osteogenic sarcoma cells allografted in mouse at 0.1 to 0.2 mg/kg/day, ip; format: functional; conditions: route intraperitoneal
In short: (§1)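 Sulfate salts given ip on days 1-9 against ROS and GLS in mice; tumor growth scored as percent inhibition versus controls (+++ = 75-100%, ++ = 50-75%, ± = under 25%).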

B16 [2] = assay: Antitumor activity against mouse B16 cells allografted in B6D2F1 mouse assessed as increase in life span at 1.67 mg/kg/day, ip administered on day 5, 9 and 13 measured for 56 days relative to untreated control; format: functional; conditions: route intraperitoneal
In short: (§2)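 Male B6D2F1 mice implanted ip on day 0 with 0.25 mL of a 20% (w/v) B16 melanoma brei. Alkaloid sulfate salts given ip on days 1, 5, 9 or on days 5, 9, 13, groups of 10, against 30 untreated controls. Read-outs: median survival time with range of individual deaths, and percent increase in life span, with survivors counted on day 56.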

[3] = Toxicity in ip dosed mouse allografted with mouse p388 cells after 1 day; format: organism-based; conditions: in vivo, read-out: MNTD
In short: (§3)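 P388 ascites implanted ip in mice, 10 animals per group. Sulfate salts given ip either daily on days 1-9 or as a single dose on day 1. Median life span was calculated using all deaths and survivors. Percent increase in life span was taken over untreated controls. The highest nontoxic dose was noted.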

B16 [4] = assay: Antitumor activity against mouse B16 cells allografted in B6D2F1 mouse assessed as mean survival time at 0.36 mg/kg/day, ip administered on day 1, 5 and 9 (reference value: 20.0 days); format: functional; conditions: route intraperitoneal; in short: as §2
B16 [5] = assay: Antitumor activity against mouse B16 cells allografted in B6D2F1 mouse assessed as mean survival time at 1.67 mg/kg/day, ip administered on day 1, 5 and 9 (reference value: 20.0 days); format: functional; conditions: route intraperitoneal; in short: as §2
B16 [6] = assay: Antitumor activity against mouse B16 cells allografted in B6D2F1 mouse assessed as increase in life span at 1 mg/kg/day, ip administered on day 5, 9 and 13 measured for 56 days relative to untreated control; format: functional; conditions: route intraperitoneal; in short: as §2
B16 [7] = assay: Antitumor activity against mouse B16 cells allografted in B6D2F1 mouse assessed as increase in life span at 0.216 mg/kg/day, ip administered on day 1, 5 and 9 measured for 56 days relative to untreated control; format: functional; conditions: route intraperitoneal; in short: as §2
Rhesus monkey [8] = assay: Neurotoxicity in iv dosed monkey assessed as peripheral neuropathy; conditions: in vivo
B16 [9] = assay: Antitumor activity against mouse B16 cells allografted in B6D2F1 mouse assessed as increase in life span at 0.216 mg/kg/day, ip administered on day 5, 9 and 13 measured for 56 days relative to untreated control; format: functional; conditions: route intraperitoneal; in short: as §2
B16 [10] = assay: Antitumor activity against mouse B16 cells allografted in B6D2F1 mouse assessed as increase in life span at 0.36 mg/kg/day, ip administered on day 1, 5 and 9 measured for 56 days relative to untreated control; format: functional; conditions: route intraperitoneal; in short: as §2
B16 [11] = assay: Antitumor activity against mouse B16 cells allografted in B6D2F1 mouse assessed as mean survival time at 0.60 mg/kg/day, ip administered on day 5, 9 and 13 (reference value: 20.0 days); format: functional; conditions: route intraperitoneal; in short: as §2
B16 [12] = assay: Antitumor activity against mouse B16 cells allografted in B6D2F1 mouse assessed as mean survival time at 1.67 mg/kg/day, ip administered on day 5, 9 and 13 (reference value: 20.0 days); format: functional; conditions: route intraperitoneal; in short: as §2
[13] = Acute toxicity in rat; format: organism-based; conditions: in vivo
B16 [14] = assay: Antitumor activity against mouse B16 cells allografted in B6D2F1 mouse assessed as mean survival time at 0.216 mg/kg/day, ip administered on day 5, 9 and 13 (reference value: 20.0 days); format: functional; conditions: route intraperitoneal; in short: as §2
B16 [15] = assay: Antitumor activity against mouse B16 cells allografted in B6D2F1 mouse assessed as increase in life span at 0.60 mg/kg/day, ip administered on day 1, 5 and 9 measured for 56 days relative to untreated control; format: functional; conditions: route intraperitoneal; in short: as §2
B16 [16] = assay: Antitumor activity against mouse B16 cells allografted in B6D2F1 mouse assessed as increase in life span at 0.36 mg/kg/day, ip administered on day 5, 9 and 13 measured for 56 days relative to untreated control; format: functional; conditions: route intraperitoneal; in short: as §2
P388 [17] = assay: Antitumor activity against mouse P388 cells allografted in mouse assessed as increase in life span at 1.2 mg/kg/day, ip after 1 day; format: functional; conditions: 24 h, route intraperitoneal; in short: as §3
[18] = Toxicity in ip dosed mouse allografted with mouse P1534(J) cells administered from day 1 to day 9; format: organism-based; conditions: in vivo, read-out: MNTD
In short: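 P1534(J) leukemia implanted subcutaneously in mice. Sulfate salts given ip daily on days 1-9. Read-out was percent inhibition of tumor growth relative to untreated controls. The highest nontoxic dose was recorded.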

Gallus gallus = assay: Neurotoxicity in iv dosed chicken assessed as neuromuscular disturbance by measuring loss of balance; format: organism-based; conditions: in vivo
[19] = Acute toxicity in ip dosed mouse; format: organism-based; conditions: in vivo
B16 [20] = assay: Antitumor activity against mouse B16 cells allografted in B6D2F1 mouse assessed as mean survival time at 0.216 mg/kg/day, ip administered on day 1, 5 and 9 (reference value: 20.0 days); format: functional; conditions: route intraperitoneal; in short: as §2
B16 [21] = assay: Antitumor activity against mouse B16 cells allografted in B6D2F1 mouse assessed as mean survival time at 0.36 mg/kg/day, ip administered on day 5, 9 and 13 (reference value: 20.0 days); format: functional; conditions: route intraperitoneal; in short: as §2
B16 [22] = assay: Antitumor activity against mouse B16 cells allografted in B6D2F1 mouse assessed as mean survival time at 0.60 mg/kg/day, ip administered on day 1, 5 and 9 (reference value: 20.0 days); format: functional; conditions: route intraperitoneal; in short: as §2
Rhesus monkey [23] = assay: Neurotoxicity in iv dosed monkey assessed as peripheral neuropathy; format: toxicity, organism-based, Macaca mulatta; conditions: in vivo
P388 [24] = assay: Antitumor activity against mouse P388 cells allografted in mouse assessed as increase in life span at 4 mg/kg/day, ip after 1 day; format: functional; conditions: 24 h, route intraperitoneal; in short: as §3
B16 [25] = assay: Antitumor activity against mouse B16 cells allografted in B6D2F1 mouse assessed as mean survival time at 1 mg/kg/day, ip administered on day 5, 9 and 13 (reference value: 20.0 days); format: functional; conditions: route intraperitoneal; in short: as §2
P388 [26] = assay: Antitumor activity against mouse P388 cells allografted in mouse assessed as survival at 1.2 mg/kg/day after 1 day; format: functional, organism-based
In short: (§4)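 P388 ascites implanted ip in mice; sulfate salts dosed either daily or as a single dose on day 1, 10 animals per group. Survivors per total were recorded, median life span was calculated using all deaths and survivors, and percent increase of life span was reported.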

[27] = Toxicity in ip dosed mouse allografted with mouse p388 cells administered from day 1 to day 9; format: organism-based; conditions: in vivo, read-out: MNTD; in short: as §3
B16 [28] = assay: Antitumor activity against mouse B16 cells allografted in B6D2F1 mouse assessed as mean survival time at 1 mg/kg/day, ip administered on day 1, 5 and 9 (reference value: 20.0 days); format: functional; conditions: route intraperitoneal; in short: as §2
P388 [29] = assay: Antitumor activity against mouse P388 cells allografted in mouse assessed as increase in life span at 1.8 mg/kg/day, ip after 1 day; format: functional; conditions: 24 h, route intraperitoneal; in short: as §3
P388 [30] = assay: Antitumor activity against mouse P388 cells allografted in mouse assessed as increase in life span at 2.7 mg/kg/day, ip after 1 day; format: functional; conditions: 24 h, route intraperitoneal; in short: as §3
B16 [31] = assay: Antitumor activity against mouse B16 cells allografted in B6D2F1 mouse assessed as increase in life span at 1 mg/kg/day, ip administered on day 1, 5 and 9 measured for 56 days relative to untreated control; format: functional; conditions: route intraperitoneal; in short: as §2
B16 [32] = assay: Antitumor activity against mouse B16 cells allografted in B6D2F1 mouse assessed as increase in life span at 0.60 mg/kg/day, ip administered on day 5, 9 and 13 measured for 56 days relative to untreated control; format: functional; conditions: route intraperitoneal; in short: as §2
P388 [33] = assay: Antitumor activity against mouse P388 cells allografted in mouse assessed as survival at 1.8 mg/kg/day after 1 day; format: functional, organism-based; in short: as §4
P388 [34] = assay: Antitumor activity against mouse P388 cells allografted in mouse assessed as survival at 0.22 mg/kg/day administered from day 1 to day 9; format: functional, organism-based; in short: as §4
[35] = Antitumor activity against mouse P1534(J) cells allografted in mouse assessed as tumor growth inhibition at 0.25 mg/kg/day, ip administered from day 1 to day 9 relative to unreated control; format: functional; conditions: P1534J, route intraperitoneal, read-out: TGI
In short: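 P1534(J) leukemia implanted subcutaneously in mice; sulfate salts given ip on days 1-9. Read-out is percent inhibition of tumor growth versus untreated controls.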

B16 [36] = assay: Antitumor activity against mouse B16 cells allografted in B6D2F1 mouse assessed as increase in life span at 1.67 mg/kg/day, ip administered on day 1, 5 and 9 measured for 56 days relative to untreated control; format: functional; conditions: route intraperitoneal; in short: as §2
[37] = Antitumor activity against mouse Gardner lymphosarcoma cell allografted in mouse at 0.1 to 0.2 mg/kg/day, ip; format: functional; conditions: route intraperitoneal; in short: as §1
P388 [38] = assay: Antitumor activity against mouse P388 cells allografted in mouse assessed as increase in life span at 0.33 mg/kg/day, ip administered from day 1 to day 9 relative to untreated control; format: functional; conditions: route intraperitoneal; in short: as §3
P388 [39] = assay: Antitumor activity against mouse P388 cells allografted in mouse assessed as increase in life span at 0.22 mg/kg/day, ip administered from day 1 to day 9 relative to untreated control; format: functional; conditions: route intraperitoneal; in short: as §3

With CC[C@]1(O)C[C@H]2CN(CCc3c([nH]c4ccccc34)[C@@](C(=O)OC)(c3cc4c(cc3OC)N(C=O)[C@H]3[C@@](O)(C(=O)OC)[C@H](OC(C)=O)[C@]5(CC)C=CCN6CC[C@]43[C@@H]65)C2)C1.O=S(=O)(O)O [VINCRISTINE SULFATE] the TGI [1] was 75%, the ILS at 1.67 mg/kg/day (B16 [2]) was 30% and the MTD at 24 h [3] was 4 mg/kg/day. For the same compound, the MST (B16 [4]) was 26 days, the MST (B16 [5]) was 35 days and the ILS at 1 mg/kg/day (B16 [6]) was 48%. For the same compound, the ILS at 0.216 mg/kg/day (B16 [7]) was 20%, the Activity (Rhesus monkey [8]) was “Toxic” and the ILS at 0.216 mg/kg/day (B16 [9]) was 22%. The ILS at 0.36 mg/kg/day (B16 [10]) was 30%, the MST (B16 [11]) was 24.5 days and the MST (B16 [12]) was 26 days. The LD50 [13] was 1 mg/kg, the MST (B16 [14]) was 24.5 days and the ILS at 0.6 mg/kg/day (B16 [15]) was 52%. The ILS at 0.36 mg/kg/day (B16 [16]) was 20%, the ILS at 1.2 mg/kg/day (P388 [17]) was 68% and the MTD [18] was 0.25 mg/kg/day. The Activity (Gallus gallus) was “Toxic”, the LD50 [19] was 2.1 mg/kg and the MST (B16 [20]) was 24 days. For the same compound, the MST (B16 [21]) was 24 days, the MST (B16 [22]) was 30.5 days and the Activity (Rhesus monkey [23]) was “Toxic”. The ILS at 4 mg/kg/day (P388 [24]) was 118%, the MST (B16 [25]) was 29.5 days and the Activity (P388 [26]) was “inactive”. It also gave an MTD [27] of 0.33 mg/kg/day, an MST (B16 [28]) of 32.5 days and an ILS at 1.8 mg/kg/day (P388 [29]) of 81%. For the same compound, the ILS at 2.7 mg/kg/day (P388 [30]) was 100%, the ILS at 1 mg/kg/day (B16 [31]) was 62% and the ILS at 0.6 mg/kg/day (B16 [32]) was 22%. For the same compound, the Activity (P388 [33]) was “inactive”, the Activity (P388 [34]) was “inactive” and the inhibition in vivo at 0.25 mg/kg/day [35] was 77%. The ILS at 1.67 mg/kg/day (B16 [36]) was 75%, the TGI [37] was 75% and the ILS at 0.33 mg/kg/day (P388 [38]) was 181%. The ILS at 0.22 mg/kg/day (P388 [39]) was 131%.
